High-throughput results deposited in PubChem BioAssay by several laboratories.
Myeloid diff MLP – promotes myeloid progenitor differentiation; actives 1% (n = 360,000); calls only at 10 µM; ER-HoxA9 myeloid progenitors, lysozyme-GFP differentiation, flow cytometry;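 active means normalized GFP-positive differentiation at or above the plate's own cutoff, the solvent-only control mean plus 3 SD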;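 further: cells exposed to compound for four days before flow analysis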
T cell modulator – T cell immune modulators affecting CD8 T cell-vesicle binding. 2C CD8+ T cell-vesicle binding, flow cytometry; stronger effect = lower value. response (vesicle binding), % at 7 µM. AID 2052. actives 0.068% (n = 330,000);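 active means response, share of CD8 T cells binding vesicles, and their 90th percentile fluorescence all below set limits, cut at about 80% in these data, passing the limit was not always enough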;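 further: values below 100% mean blocked vesicle binding to the CD8+ T cells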
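Material: murine 2C transgenic CD8+ T lymphocytes / Also added: QL9-peptide-loaded Drosophila micro-vesicles bearing Ld, ICAM-1 and B7-1 / Schedule: binding step 1.5 h, 37 °C, antibody labelling 20 min, ice / Signal: flow cytometry, PE anti-B7-1 (FL2) versus Alexa647 anti-CD8 (FL8), PFA-fixed / Evaluation: percent CD8+ FL2 mean versus row control / Benchmarks: naked versus QL9-loaded vesicles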
NR2E3 ag-1 – activates human photoreceptor nuclear receptor NR2E3. GST-NR2E3/biotin-RetCOR TR-FRET, 1536-well. inhibition of corepressor binding, % at 4.78 µM. Q9Y5X4. actives 0.12% (n = 320,000);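 active means percent inhibition above the cutoff of mean plus 3 SD of all tested compounds, set per screening campaign, cut at about 20% in these data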;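 further: 0% = DMSO wells and 100% = biotin wells as full block of FRET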
Target sequence (Q9Y5X4 whole entry, looked up): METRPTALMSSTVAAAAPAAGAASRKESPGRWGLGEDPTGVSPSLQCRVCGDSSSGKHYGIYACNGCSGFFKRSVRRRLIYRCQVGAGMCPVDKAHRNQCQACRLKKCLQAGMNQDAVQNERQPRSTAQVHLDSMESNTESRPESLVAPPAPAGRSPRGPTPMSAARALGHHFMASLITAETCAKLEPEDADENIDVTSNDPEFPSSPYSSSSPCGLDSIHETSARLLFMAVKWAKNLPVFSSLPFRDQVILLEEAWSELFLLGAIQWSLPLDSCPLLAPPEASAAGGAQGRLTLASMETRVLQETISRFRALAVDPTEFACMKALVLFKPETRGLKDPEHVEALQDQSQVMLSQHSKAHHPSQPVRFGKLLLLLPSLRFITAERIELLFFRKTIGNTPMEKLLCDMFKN
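System: GST-tagged NR2E3 plus biotinylated RetCOR corepressor; Amount: 1.35 nM GST-tagged NR2E3 final; Dosing: single nominal compound dose of 4.8 µM; Schedule: 5 h incubation at 4 °C; Technique: TR-FRET with europium anti-GST and streptavidin-D2, 340 nm excitation; Controls: biotin wells as high control, 0.6% DMSO wells as low control.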
GAA850 FXN act – increases GAA850 frataxin promoter reporter activity | HEK293 lucGAA850 FXN promoter luciferase reporter, 24 h; percent of 10 µM SAHA response | activation, % at 6 µM | actives 0.56% (n = 360,000) | AID 540364;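 active means activation above the average of all compounds screened plus 3 SD, cutoff fixed separately per campaign, cut at about 7.5% in these data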;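 further: 0% = DMSO wells and 100% = 10 µM SAHA wells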
NR2E3 ag-2 – activates human NR2E3 receptor | Q9Y5X4 | CHO-S Gal4-NCOR/VP16-NR2E3 two-hybrid, luciferase | inhibition of corepressor binding, % at 3.98 µM | actives 0.35% (n = 360,000) | AID 602229;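 active means inhibition above the mean of all tested compounds plus 3 SD, cut at about 70% in these data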;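 further: 0% = DMSO with NR2E3 transfected cells and 100% = cells lacking NR2E3 construct; higher means lower luciferase signal from less NR2E3 corepressor binding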
Myeloid diff CP1 – compounds promoting myeloid differentiation. shares compounds with Myeloid diff MLP. ER-HoxA9 myeloid progenitors, GFP/Mac1 double-positive flow. calls only. actives 2% (n = 2,300). AID 651706;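 active means share of green or green-and-red cells above 9 and 9% in run 1 or 4 and 3% in run 2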
GFP autofluor – counter-screen for myeloid differentiation promoters: compound fluorescence | ER-HoxA9 myeloid progenitors, no estrogen, GFP autofluorescence flow cytometry; vehicle wells 0%, positive control 100% | fluorescence response, % (test concentration not listed) | shares compounds with Myeloid diff MLP | actives 7.4% (n = 2,300);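 active means over 5% cells positive for green fluorescent reporter, or over 2% positive for both it and APC stain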;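 further: range taken on the double positive population between DMSO and positive control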
The depositor's hits bear a star; i = inactive; · = no result shown; + = active, no number. Compounds with a hit are over-represented: about 2% of the library has one in this group of screens.

SMILES	Myeloid diff MLP	T cell modulator	NR2E3 ag-1	GAA850 FXN act	NR2E3 ag-2	Myeloid diff CP1	GFP autofluor
Cc1ccc(Cn2c(=O)n(-c3ccccc3)c(=O)c3ccc(C(=O)NCc4ccco4)cc32)cc1	i	404	1	0	18	i	2
Clc1ccc(NCc2ccsc2)cc1	·	150	2	·	·	·	·
O=C(NCC(=O)N(Cc1ccccc1)C(C(=O)NC1CCCCC1)c1ccco1)c1ccco1 (configuration not stated)	i	177	7	0	-27	·	·
N#CC1=C2SCN(Cc3ccccc3)CN2C(=O)CC1c1ccc2c(c1)OCO2 (configuration not stated)	i	369	-1	4	-5	·	·
COc1ccccc1C1(CCNS(=O)(=O)c2ccc(C)cc2)CCOC(C(C)C)C1 (configuration not stated)	+	960	1	2	11	i	0
Cc1ccc(Nc2nc(N)c([N+](=O)[O-])c(NCCO)n2)cc1C	i	380	-2	5	-12	·	·
O=C(O)c1ccc(NC2=C(Cl)C(=O)c3ccccc3C2=O)cc1	i	143	-4	1	3	·	·
Cc1ccc(S(=O)(=O)N2CCC(=O)CC2c2ccccc2)cc1 (configuration not stated)	i	·	·	-1	-2	i	0
CCOc1ccc(OCCC(=O)N(CC)CC(=O)Nc2ccccc2OC)cc1	i	·	·	-1	-24	·	·
COc1ccccc1NC(=O)N1CCN(c2ccccc2F)CC1	i	220	0	-1	9	i	0
COc1ccc2c(C)c(CCC(=O)NC3CC3)c(=O)oc2c1	i	284	4	0	-41	·	·
C=CCn1c(C)cc(-c2csc(NCC)n2)c1C	+	300	-10	-1	0	i	0
COc1ccc(Cl)cc1NC(=S)N(Cc1ccccc1C)CC1CCC(C(=O)O)CC1 (configuration not stated)	i	518	5	2	31	i	1
O=C(OCC(=O)N1CCOCC1)c1cc(-c2ccccc2)nc2ccccc12	i	208	·	-2	1	·	·
Cc1ccc(C)c(OCc2nnc(N)s2)c1	i	165	3	2	-2	i	0
Cc1ccc(CNC(=O)[C@H](C)NC(=O)C2CCN(C(=O)[C@@H]3CCCN3C(=O)OC(C)(C)C)CC2)cc1	+	386	1	-1	17	i	1
Cc1cc(C)nc(/N=C(\N)Nc2ccccc2-c2ccccc2)n1	+	164	6	-4	0	i	0
O=C(NCn1cnccc1=O)c1ccccc1	i	585	5	1	-12	·	·
Nc1cc(N)nc(SCc2ccccc2Cl)n1	i	·	·	3	-66	·	·
COc1ccc2c(c1)O/C(=C\c1ccco1)C2=O	i	147	1	2	-69	·	·
CNC(=O)c1c(NC(=O)c2ccc(S(=O)(=O)N3CCCc4ccccc43)cc2)sc2c1CCN(C)C2	+	205	0	4	-43	+	0
CC(C)Oc1cc(F)ccc1-c1cc(C(=O)NCC2CCCCC2)[nH]n1	i	·	·	-1	-7	·	·
CCOC(=O)c1ccc(S(=O)(=O)NNC(=O)Cc2csc(C)n2)cc1	i	316	·	2	-29	·	·
Cc1ccc([C@H]2N[C@]3(CCCN(Cc4ccc(Br)cc4)C3=O)[C@H]3C(=O)N(Cc4ccccc4)C(=O)[C@@H]23)cc1	i	·	·	-8	-29	·	·
O[C@H]1C[C@H](c2ccccc2)N(CC2CCCCC2)C[C@@H]1n1cc(C2CC2)nn1	i	·	·	0	3	·	·
SMILES	Myeloid diff MLP	T cell modulator	NR2E3 ag-1	GAA850 FXN act	NR2E3 ag-2	Myeloid diff CP1	GFP autofluor
C=CCN1C(=O)/C(=C2/Sc3ccc(OC)cc3N2C)SC1=Nc1cccc(O)c1	i	174	0	1	-26	i	0
Cc1cc(Nc2ccccc2)c2c([N+](=O)[O-])ccc(C)c2n1	i	163	2	1	-11	i	0
C=CCN1C(=O)c2cccc3c(N4CCCCC4)ccc(c23)C1=O	i	212	3	4	-7	·	·
COc1ccc(NC(=O)CN(C)C(=O)c2cn(-c3ccccc3)nc2-c2cccnc2)cc1	i	714	-1	0	29	·	·
COc1ccc2[nH]c3c(c2c1)[C@@H]1CCN2C(=O)CCC[C@H](C3)[C@H]12	+	509	2	3	28	i	0
Cc1[nH]c2c(ccc3cccnc32)c1C	i	449	0	2	-15	·	·
COc1ccccc1-c1ccc2c(c1)C(C)(Cc1ccc(Cl)cc1)C(=O)N2 (configuration not stated)	i	·	·	2	-16	·	·
CC1CCN(C(=O)COC(=O)c2ccccc2NCCO)CC1	i	·	·	3	-16	·	·
Brc1ccc(-c2nnc3sc(CN4CCc5ccccc5C4)cn23)cc1	i	·	·	2	-25	·	·
O=C(Nc1ccc2nc(C3CC3)n(Cc3ccc(F)cc3)c(=O)c2c1)c1ccco1	+	306	5	1	-15	i	0
O=C(COc1ccccc1)Nc1nc(-c2cccs2)cs1	i	194	0	3	-21	·	·
Nc1c(Br)cc2c([nH]c(=O)c3ccccc32)c1Br	i	·	·	3	-17	·	·
Cc1cc2ccccn2c1C(=O)c1ccc([N+](=O)[O-])o1	·	119	-3	-6	30	·	·
COc1ccc(CCN(C)C(=O)C(CCSC)NC(=O)c2ccco2)cc1OC (configuration not stated)	i	369	1	1	-11	·	·
O=C(CN1CCSC1=O)Nc1ccc(N2CCOCC2)cc1	i	·	·	1	-21	·	·
